In ChEMBL document CHEMBL2046306, “Synthesis of 6-substituted 9-methoxy-11H-indeno[1,2-c]quinoline-11-one derivatives as potential anticancer agents” (Bioorg Med Chem, 2012):
Calls of active or inactive are those of the source. No cut-off for these calls is given here.

How the values were obtained:
NCI-H460 [1] = assay: Antiproliferative activity against human NCI-H460 cells assessed as growth at 100 uM after 48 hrs by alamar blue assay; format: functional; conditions: NCI-H460, 48 h, read-out: Activity
Method in brief: (§1)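 Single-dose prescreen in a three-line NCI panel (NCI-H460, MCF7, SF-268). Cells were inoculated and preincubated on microtiter plates, then exposed to test agent at 100 μM for 48 h. Alamar blue end-point. Growth is expressed as percent of untreated control cells.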

MCF7 = assay: Antiproliferative activity against human MCF7 cells assessed as growth at 100 uM after 48 hrs by alamar blue assay; format: functional; conditions: MCF7, 48 h, read-out: Activity; method in brief: as §1
SF-268 = assay: Antiproliferative activity against human SF268 cells assessed as growth at 100 uM after 48 hrs by alamar blue assay; format: functional; conditions: SF-268, 48 h, read-out: Activity; method in brief: as §1
CCRF-CEM = assay: Growth inhibition of human CCRF-CEM cells after 48 hrs by sulforhodamine B assay; format: functional
Method in brief: (§2)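 NCI 60-line screen. Cells grown in RPMI 1640 with 5% FBS and 2 mM L-glutamine, seeded at 5000–40,000 cells/well, preincubated 24 h at 37 °C. Five 10-fold dilutions added, highest well concentration 10E-4 M. Incubated 48 h in 5% CO₂ at 100% humidity. Sulforhodamine B read-out by optical density; GI50 taken from dose-response curves versus control.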

SR = assay: Growth inhibition of human SR cells after 48 hrs by sulforhodamine B assay; format: functional
Method in brief: (§3)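 NCI 60-line screen. Cells grown in RPMI 1640 with 5% FBS and 2 mM L-glutamine, seeded at 5000-40,000 cells/well and preincubated 24 h at 37 °C. Compounds added at five 10-fold dilutions, highest well concentration 10E-4 M. Exposure 48 h in 5% CO2 at 100% humidity. Endpoint is sulforhodamine B with optical density read-out. GI50 is the concentration giving 50% growth inhibition versus control.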

A549 = assay: Growth inhibition of human A549 cells after 48 hrs by sulforhodamine B assay; format: functional, cell-based; conditions: A549, 48 h; method in brief: as §2
HCT-116 = assay: Growth inhibition of human HCT116 cells after 48 hrs by sulforhodamine B assay; format: functional; conditions: HCT-116, 48 h; method in brief: as §2
U-251 = assay: Growth inhibition of human U251 cells after 48 hrs by sulforhodamine B assay; format: functional; conditions: U-251, 48 h; method in brief: as §3
SK-MEL-5 = assay: Growth inhibition of human SK-MEL-5 cells after 48 hrs by sulforhodamine B assay; format: functional; conditions: SK-MEL-5, 48 h; method in brief: as §3
IGROV-1 = assay: Growth inhibition of human IGROV1 cells after 48 hrs by sulforhodamine B assay; format: functional; conditions: IGROV-1, 48 h; method in brief: as §2
DU-145 = assay: Growth inhibition of human DU145 cells after 48 hrs by sulforhodamine B assay; format: functional; conditions: DU-145, 48 h; method in brief: as §2
[2] = Growth inhibition of human Hs 578T cells after 48 hrs by sulforhodamine B assay; format: functional; method in brief: as §2
NCI-H460 [3] = assay: Cell cycle arrest in human NCI-H460 cells assessed as accumulation at G1 phase at 1 uM after 24 hrs by propidium iodide staining-based flow cytometric analysis (reference value: 66.2 +/- 2.1%); format: functional
NCI-H460 [4] = assay: Cell cycle arrest in human NCI-H460 cells assessed as accumulation at G1 phase at 5 uM after 24 hrs by propidium iodide staining-based flow cytometric analysis (reference value: 66.2 +/- 2.1%); format: functional
NCI-H460 [5] = assay: Cell cycle arrest in human NCI-H460 cells assessed as accumulation at G1 phase at 10 uM after 24 hrs by propidium iodide staining-based flow cytometric analysis (reference value: 66.2 +/- 2.1%); format: functional
NCI-H460 [6] = assay: Cell cycle arrest in human NCI-H460 cells assessed as accumulation at S phase at 1 uM after 24 hrs by propidium iodide staining-based flow cytometric analysis (reference value: 14.3 +/- 1.9%); format: functional
NCI-H460 [7] = assay: Cell cycle arrest in human NCI-H460 cells assessed as accumulation at S phase at 5 uM after 24 hrs by propidium iodide staining-based flow cytometric analysis (reference value: 14.3 +/- 1.9%); format: functional
NCI-H460 [8] = assay: Cell cycle arrest in human NCI-H460 cells assessed as accumulation at S phase at 10 uM after 24 hrs by propidium iodide staining-based flow cytometric analysis (reference value: 14.3 +/- 1.9%); format: functional
NCI-H460 [9] = assay: Cell cycle arrest in human NCI-H460 cells assessed as accumulation at G2/M phase at 1 uM after 24 hrs by propidium iodide staining-based flow cytometric analysis (reference value: 18.6 +/- 1.7%); format: functional
NCI-H460 [10] = assay: Cell cycle arrest in human NCI-H460 cells assessed as accumulation at G2/M phase at 5 uM after 24 hrs by propidium iodide staining-based flow cytometric analysis (reference value: 18.6 +/- 1.7%); format: functional
NCI-H460 [11] = assay: Cell cycle arrest in human NCI-H460 cells assessed as accumulation at G2/M phase at 10 uM after 24 hrs by propidium iodide staining-based flow cytometric analysis (reference value: 18.6 +/- 1.7%); format: functional
NCI-H460 [12] = assay: Induction of apoptosis in human NCI-H460 cells assessed as accumulation at sub-G1 phase at 1 uM after 24 hrs by propidium iodide staining-based flow cytometric analysis (reference value: 0.9 +/- 0.3%); format: functional
NCI-H460 [13] = assay: Induction of apoptosis in human NCI-H460 cells assessed as accumulation at sub-G1 phase at 5 uM after 24 hrs by propidium iodide staining-based flow cytometric analysis (reference value: 0.9 +/- 0.3%); format: functional
NCI-H460 [14] = assay: Induction of apoptosis in human NCI-H460 cells assessed as accumulation at sub-G1 phase at 10 uM after 24 hrs by propidium iodide staining-based flow cytometric analysis (reference value: 0.9 +/- 0.3%); format: functional
NCI-H460 [15] = assay: Induction of apoptosis in human NCI-H460 cells assessed as cell shrinkage at 10 uM after 24 hrs by light microscopic analysis relative to control; format: functional, cell-based
Method in brief: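 H460 cells exposed to DMSO or compound (1.0-10.0 μM) for 24 h at 37 °C, then photographed under a light microscope for morphology.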

Nucleic Acid [16] = assay: Binding affinity to Escherichia coli pBR322 assessed as DNA unwinding at 10 to 100 uM after 12 hrs by ethidium bromide staining-based agarose gel electrophoresis; format: nucleic-acid assay
Method in brief: (§4)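 Negatively supercoiled pBR322 plasmid (400 ng) incubated with the test compound in TE buffer, pH 8.0, for 12 h at room temperature. Loading buffer contained sarkosyl, bromophenol blue and glycerol. Samples run on 1% agarose at 6 V/cm for 2.5 h in TAE, pH 8.5. Ethidium bromide stain, imaged under UV; unwinding read as reduced mobility of form I DNA.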

Nucleic Acid [17] = assay: Binding affinity to Escherichia coli pBR322 assessed as DNA unwinding at 1000 uM after 12 hrs by ethidium bromide staining-based agarose gel electrophoresis; format: nucleic-acid assay; method in brief: as §4
NCI-H460 [18] = assay: Induction of apoptosis in human NCI-H460 cells assessed as PARP cleavage after 24 hrs by Western blot analysis; format: functional, cell-based
Method in brief: (§5)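 Treated H460 cells washed in cold PBS and lysed 30 min on ice in Tris-HCl pH 7.5/NP-40 buffer with protease and phosphatase inhibitors. Lysate spun at 12,000g. Protein measured by Bradford; 20 µg resolved on 10% SDS-PAGE and transferred to PVDF. Blocked with 5% milk, then primary antibody 2 h and secondary 30 min. Detected by ECL for PARP, procaspase-3 and procaspase-8.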

NCI-H460 [19] = assay: Induction of apoptosis in human NCI-H460 cells assessed as induction of caspase 3 activity after 24 hrs by Western blot analysis; format: functional, cell-based; method in brief: as §5
NCI-H460 [20] = assay: Induction of apoptosis in human NCI-H460 cells assessed as induction of caspase 8 activity after 24 hrs by Western blot analysis; format: functional, cell-based; method in brief: as §5
NCI-H460 [21] = assay: Growth inhibition of human NCI-H460 cells after 48 hrs by sulforhodamine B assay; format: functional; conditions: NCI-H460, 48 h; method in brief: as §2

- GI50 (CCRF-CEM): 3390 nM
- GI50 (A549): 1860 nM
- GI50 (HCT-116): 1260 nM
- GI50 (U-251): 1100 nM
- GI50 (SK-MEL-5): 3890 nM
- GI50 (DU-145): 6610 nM
- Activity (Nucleic Acid [16]): Active
- Activity (Nucleic Acid [17]): inactive
- GI50 (NCI-H460 [21]): 1330 nM
SMILES: COc1ccc2c(c1)C(=O)c1c-2c(NCCCN(C)C)nc2ccccc12
- growth at 100 µM (NCI-H460 [1]): 0%
- growth at 100 µM (MCF7): 0%
- growth at 100 µM (SF-268): 0%
- GI50 (SR): 1100 nM
- GI50 (IGROV-1): 6920 nM
- GI50 [2]: 3720 nM
- Activity (NCI-H460 [3]): 58.1%
- Activity (NCI-H460 [4]): 49.2%
- Activity (NCI-H460 [5]): 41.4%
- Activity (NCI-H460 [6]): 10.1%
- Activity (NCI-H460 [7]): 9.1%
- Activity (NCI-H460 [8]): 11.8%
- Activity (NCI-H460 [9]): 28.1%
- Activity (NCI-H460 [10]): 33.5%
- Activity (NCI-H460 [11]): 21.5%
- Activity (NCI-H460 [12]): 3.7%
- Activity (NCI-H460 [13]): 8.2%
- Activity (NCI-H460 [14]): 25.3%
- Activity (NCI-H460 [15]): Active
- Activity (NCI-H460 [18]): Dose-dependent effect
- Activity (NCI-H460 [19]): Dose-dependent effect
- Activity (NCI-H460 [20]): Dose-dependent effect
